Among the data in ChEMBL document CHEMBL1144697, “9-cyano-1-azapaullone (cazpaullone), a glycogen synthase kinase-3 (GSK-3) inhibitor activating pancreatic beta cell protection and replication” (J Med Chem, 2008) are Fold change, Activity and IC50 values, retold here.

Active and inactive are the calls of the source. The rule behind the calls is not given here. Where only a bound is given, the exact number is not on record here.

Test [1] can be described thus: Activation of Pax4 RNA expression in rat beta cells at 2 uM after 4 hrs relative to control. Type of test: functional, cell-based. As to conditions: Pancreatic beta cell. The gist of the method:
(§1)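 Primary rat islets exposed to compound for 4 h. Pax4 and cyclophilin B expression measured by qRT-PCR as fold change versus vehicle-treated control (set to 1). Triplicates, mean ± SD.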

Test [2] has as its system INS-1E. Nature of the test: Inhibition of glucose and palmitate-induced apoptosis in rat INS-1E cells by DNA fragmentation assay. Type of test: functional, cell-based. The gist of the method: (§2)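 INS-1E cells preincubated 1 h with compound (µM), then exposed to toxic high glucose/palmitate for 24 h. Apoptosis read as cytosolic DNA fragments or caspase activity, as fold change versus untreated control ± SD. At least four wells per point; Student's t test against glucose/palmitate alone.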

Test [3] is described as follows: Activation of Pax4 RNA expression in rat INS-1E cells at 1 uM after 24 hrs relative to control. Type of test: functional, cell-based. The gist of the method: (§3)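 Compound added to INS-1E cells for 4 h or 24 h. Pax4 and cyclophilin B transcripts quantified by qRT-PCR. Reported as fold change versus vehicle-treated control, with the control level set to 1. Mean of triplicates ± SD.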

The subject of another test is SH-SY5Y. Nature of the test: Inhibition of GSK3 in human SHSY5Y cells assessed as beta-casein phosphorylation level in presence of MG132. In kind it is cell-based. The following applies: in the assay text read “beta-catenin” for “beta-casein”. An outline of the steps:
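Nearly confluent SH-SY5Y cells in DMEM with 10% FCS were co-treated with compound across a concentration range plus 2 µM MG132, DMSO ≤1% final. Phospho-β-catenin (Ser33/Ser37/Thr41) measured by ELISA and expressed as % of cells given MG132 alone (100%).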

The test system of test [4] is INS-1E. As to the kind of experiment: Suppression of metabolic activity in rat INS-1E cells at 1 uM. Type of test: functional, cell-based. The gist of the method:
(§4)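 INS-1E cells treated with compound over a concentration range, with or without 0.3 mM BSA-coupled palmitate plus 25 mM glucose for 24 h. Viability/metabolic activity measured as an indirect readout of mitochondrial energy production. At least four wells per point; representative of ≥3 independent studies.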

The nature of test [5]: Activation of cyclophilin B gene expression in rat INS-1E cells at 1 uM after 24 hrs relative to control. In kind it is functional, cell-based. The gist of the method:
as §3

Test [6] concerns Pancreatic beta cell. Nature of the test: Stimulation of rat primary beta cell replication at 2 uM. Type of test: functional. The gist of the method: (§5)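 Isolated rat islets incubated with compound for 72 h, then disaggregated and spotted onto slides. Cells double-immunostained for C-peptide and Ki-67. Replication scored as % Ki-67+ among C-peptide+ cells, compared with untreated islets.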

In test [7] the target is Cyclin-dependent kinase 5/CDK5 activator 1 (Homo sapiens, UniProt Q00535). As to the kind of experiment: Inhibition of recombinant CDK5/p25 expressed in Escherichia coli.
The test system of test [8] is INS-1E. As to the kind of experiment: Protection against glucose and palmitate-induced toxicity in rat INS-1E cells at 2 uM after 24 hrs. In kind it is functional, cell-based. The gist of the method:
as §4

The test system of test [9] is INS-1E. As to the kind of experiment: Stimulation of rat INS-1E cell replication assessed as BrdU incorporation. Type of test: functional, cell-based. An outline of the steps:
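INS-1E cells exposed to compound at various concentrations for 24 h. Replication measured as BrdU incorporation, given as fold increase versus untreated cells ± SD. At least four wells per point, two independent studies, Student's t test.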
For orientation: Dividing cells build labelled thymidine or BrdU into new DNA.

A short description of test [10]: Inhibition of starfish CDK1/cyclin B. More on the design: species or system Asteroidea. An outline of the steps:
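Kinase inhibition assays at 15 µM final ATP, run in triplicate.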

Test [11] concerns INS-1E. Nature of the test: Protection against glucose and palmitate-induced toxicity in rat INS-1E cells after 24 hrs. Type of test: functional, cell-based. The gist of the method:
as §4

Test [12] can be described thus: Activation of cyclophilin B gene expression in rat beta cells at 2 uM after 4 hrs relative to control. In kind it is functional, cell-based. The following applies: Pancreatic beta cell. The gist of the method:
as §1

Test [13] can be described thus: Activation of Pax4 RNA expression in rat INS-1E cells at 1 uM after 4 hrs relative to control. Type of test: functional, cell-based. The gist of the method:
as §3

Test [14] in a line: Activation of cyclophilin B gene expression in rat INS-1E cells at 1 uM after 4 hrs relative to control. In kind it is functional, cell-based. The gist of the method: as §3
In test [15] the test system is Pancreatic beta cell. Nature of the test: Stimulation of rat primary beta cell replication at 0.5 uM. In kind it is functional. The gist of the method: as §5
The subject of test [16] is INS-1E. Nature of the test: Protection against glucose and palmitate-induced toxicity in rat INS-1E cells at 0.3 uM after 24 hrs. In kind it is functional, cell-based. The gist of the method:
as §4

The nature of test [17]: Inhibition of glucose and palmitate-induced apoptosis in rat INS-1E cells at 2 uM by DNA fragmentation assay. In kind it is functional. More on the design: scale not given: the % may be the effect or the level left. An outline of the steps:
as §2

For test [18], the target named is Glycogen synthase kinase-3 (Homo sapiens, UniProt P49840+P49841). Nature of the test: Inhibition of GSK3alpha/beta in pig brain. As to conditions: target entry is the homologue from another species. More on the design: species or system Sus scrofa.
A short description of test [19]: Inhibition of glucose and palmitate-induced apoptosis in rat INS-1E cells at 2 uM by caspase activity assay. Type of test: functional. Details: scale not given: the % may be the effect or the level left. An outline of the steps: as §2
Test [20] concerns INS-1E. As to the kind of experiment: Inhibition of glucose and palmitate-induced apoptosis in rat INS-1E cells by caspase activity assay. Type of test: functional, cell-based. The gist of the method:
as §2

Cyclin-dependent kinase 5/CDK5 activator 1, sequence (Q00535 whole entry): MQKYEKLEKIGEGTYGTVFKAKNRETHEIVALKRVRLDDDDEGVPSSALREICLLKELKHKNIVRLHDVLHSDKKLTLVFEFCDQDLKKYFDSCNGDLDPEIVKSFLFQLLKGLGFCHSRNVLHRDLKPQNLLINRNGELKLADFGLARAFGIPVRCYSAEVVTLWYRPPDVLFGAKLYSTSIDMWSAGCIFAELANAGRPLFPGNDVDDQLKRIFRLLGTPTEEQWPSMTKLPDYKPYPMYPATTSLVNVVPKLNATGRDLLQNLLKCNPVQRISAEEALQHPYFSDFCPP
Cyclin-dependent kinase 5/CDK5 activator 1, sequence (Q15078 whole entry, further chain): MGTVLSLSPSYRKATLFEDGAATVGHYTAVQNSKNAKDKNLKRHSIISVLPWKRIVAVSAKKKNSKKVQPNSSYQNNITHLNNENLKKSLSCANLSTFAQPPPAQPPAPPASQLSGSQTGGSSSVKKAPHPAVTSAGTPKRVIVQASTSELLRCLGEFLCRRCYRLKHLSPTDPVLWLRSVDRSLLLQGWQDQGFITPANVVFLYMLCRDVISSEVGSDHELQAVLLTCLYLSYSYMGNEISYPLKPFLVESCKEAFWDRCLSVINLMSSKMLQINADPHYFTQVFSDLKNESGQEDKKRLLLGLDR

Consider `N#Cc1ccc2[nH]c3c(c2c1)CC(=O)Nc1cccnc1-3` [CAZPAULLONE], for which the Fold change in test [1] was found to be 2.4; in test [3] it was 0.56; in test [5], 1.42; in [12] it was 0.73; in test [13], 4.87; in test [14], 1.11. Further, the outcome in the test on INS-1E [2], in the test with INS-1E [4], with INS-1E [8], in the test with INS-1E [11], in the test on INS-1E [16] and with INS-1E [20] was Active. For the same compound, the Activity entry in the test with SH-SY5Y is “Dose-dependent effect”; in the test with INS-1E [9], “Dose-dependent effect”; with Pancreatic beta cell [15], 2.5; in [17], more than 50%; in test [19], more than 50%. Besides, the outcome in the test with Pancreatic beta cell [6] was inactive. The half-inhibitory concentration (IC50) (as a rule, the concentration at which inhibition is half-maximal) in test [7] came to 0.3 µM; in test [10], 0.5 µM; in [18], 0.008 µM.
